A word on the inhibition: it is the relative decrease from the control value, in per cent. The low end stands for a response near the control, the high end for a response far below the control. As a reminder, the inhibition in vivo is the share of the control response that was lost under treatment. A high value points to strong suppression. A word on the IC50: it is the concentration that gives 50% inhibition.

We go through 13 compounds from ChEMBL document CHEMBL1131063 (J Med Chem, 1998).

The target of experiment [1] is Phospholipase A2, major isoenzyme (Sus scrofa) (UniProt P00592). As to the kind of experiment: Inhibitory activity against Porcine pancreatic secretory Phospholipase A2 at 10 uM. The method, boiled down: (§1)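 Enzyme diluted in 100 mM Tris-HCl, 1 mM CaCl2, pH 7.5; preincubated 5 min at 37 °C with test compound or vehicle, then 15 min with autoclaved oleate-labeled membranes as substrate. Stopped with ice-cold BSA in saline (final 0.07% w/v), centrifuged 2500g 10 min at 4 °C. Supernatant radioactivity counted by liquid scintillation; percent inhibition at 10 μM, means ± SEM, n = 6.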
Chain of Phospholipase A2, major isoenzyme (Sus scrofa) (P00592 23-146 limits assumed): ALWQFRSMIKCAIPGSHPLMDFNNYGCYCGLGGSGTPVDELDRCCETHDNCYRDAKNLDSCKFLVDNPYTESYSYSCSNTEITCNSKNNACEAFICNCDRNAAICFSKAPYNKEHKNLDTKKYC

In experiment [2] the target is T1, Phospholipase A2, membrane associated (Homo sapiens) (UniProt P14555).
T1 sequence (whole entry): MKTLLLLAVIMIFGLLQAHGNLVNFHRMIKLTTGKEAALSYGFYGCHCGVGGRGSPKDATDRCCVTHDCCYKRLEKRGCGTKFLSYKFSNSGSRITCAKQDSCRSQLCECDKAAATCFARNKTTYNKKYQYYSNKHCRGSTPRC
As to the kind of experiment: Inhibitory activity against human synovial Phospholipase at 10 uM. In outline:
as §1

In experiment [3] the test system is Phospholipase A2 (Naja naja). As to the kind of experiment: Inhibitory activity against naja naja secretory Phospholipase A2 at 10 uM. The following applies: snake.
For experiment [4], the target named is T2, Phospholipase A2 (Apis mellifera) (UniProt P00630).
T2 sequence (whole entry): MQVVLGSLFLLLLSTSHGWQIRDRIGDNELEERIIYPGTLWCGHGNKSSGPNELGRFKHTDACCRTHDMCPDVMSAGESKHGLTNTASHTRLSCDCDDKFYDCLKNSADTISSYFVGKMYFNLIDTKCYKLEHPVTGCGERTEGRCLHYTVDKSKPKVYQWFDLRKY
In words: Inhibitory activity against bee secretory Phospholipase A2 enzyme at 10 uM.

Experiment [5] concerns Mus musculus. In words: Inhibitory activity against carrageenan induced paw edema at a oral dose of 10 mg/kg in mouse 3 hours after carrageenan administration. The class given is functional. The method, boiled down: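 Female Swiss mice (20–25 g), fasted 12 h with water available, in groups of six, dosed orally (0.5 mL) in ethanol/Tween 80/water 5:5:90 1 h before subplantar injection of 0.05 mL 3% w/v carrageenan into right hind paw. Paw volumes read by plethysmometer; edema = injected minus contralateral volume; percent inhibition vs vehicle controls; ANOVA with Dunnett's test.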
Background: In the carrageenan paw model, swelling and tenderness develop within hours.

The subject of experiment [6] is Mus musculus. As to the kind of experiment: Inhibitory activity against carrageenan induced paw edema at a oral dose of 10 mg/kg in mouse 5 hours after carrageenan administration. In kind it is functional. The method, boiled down:
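Female Swiss mice (20–25 g) were fasted 12 h and dosed orally in ethanol/Tween 80/water (5:5:90), n = 6 per group. One hour later, 0.05 mL of 3% carrageenan was injected subplantar into the right hind paw. Edema was injected minus contralateral paw volume by plethysmometer, expressed as % inhibition versus control. ANOVA with Dunnett's test.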

The target of experiment [7] is T2, Phospholipase A2 (Apis mellifera). As to the kind of experiment: Inhibitory activity against bee secretory Phospholipase A2 enzyme when pre-incubated with Tris buffer for 15 minutes. The method, boiled down:
(§2)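 Bee venom PLA2 was incubated at 41 °C with the test compound or methanol (control) in 100 mM Tris-HCl, 1 mM CaCl2, pH 7.5, for varied preincubation times. It was then diluted 2-fold with Tris buffer or with hydroxylamine (final 50 mM, pH 7.5) and held 2 h at 41 °C. PLA2 activity was then assayed. Final compound concentrations were 5–50 μM. n = 6.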

Experiment [8] has the same target. As to the kind of experiment: Inhibitory activity against bee secretory Phospholipase A2 enzyme when pre-incubated with Tris buffer for 5 minutes. In outline:
as §2

Experiment [9] has the same target. In words: Inhibitory activity against bee secretory Phospholipase A2 enzyme when pre-incubated with Hydroxylamine for 15 minutes. The method, boiled down: as §2
The target is the same in experiment [10]. As to the kind of experiment: Inhibitory activity against bee secretory Phospholipase A2 enzyme when pre-incubated with Hydroxylamine for 60 minutes. The method, boiled down: as §2
Experiment [11] has the same target. As to the kind of experiment: Inhibitory activity against bee secretory Phospholipase A2 enzyme when pre-incubated for 5 minutes. In outline: as §2
Experiment [12] concerns the target T3, Phospholipase A2 (Apis mellifera, UniProt P00630).
T3 sequence (P00630 whole entry): T2 sequence (whole entry)
In words: Inhibitory activity against bee secretory Phospholipase A2 enzyme.

In experiment [13] the target is T2, Phospholipase A2 (Apis mellifera). As to the kind of experiment: Inhibitory activity against bee secretory Phospholipase A2 enzyme when pre-incubated with Hydroxylamine for 5 minutes. The method, boiled down:
as §2

For experiment [14] the target is unchanged. In words: Inhibitory activity against bee secretory Phospholipase A2 enzyme when pre-incubated with Tris buffer for 60 minutes. The method, boiled down: as §2
Experiment [15] has the same target. As to the kind of experiment: Inhibitory activity against bee secretory Phospholipase A2 enzyme when pre-incubated for 15 minutes. The method, boiled down: as §2
Experiment [16] shares this target. In words: Inhibitory activity against bee secretory Phospholipase A2 enzyme when pre-incubated for 60 minutes. In outline:
as §2

The target of experiment [17] is T4, Phospholipase A2, membrane associated (Homo sapiens, UniProt P14555).
T4 sequence (P14555 whole entry): T1 sequence (whole entry)
In words: Inhibitory activity against human synovial recombinant Phospholipase enzyme.

In experiment [18] the target is T2, Phospholipase A2 (Apis mellifera). As to the kind of experiment: Inhibition against bee secretory PLA2 enzyme when pre-incubated for 5 minutes. In outline: as §2
The target is the same in experiment [19]. In words: Inhibitory activity against secretory PLA2 enzyme (Bee venom) when pre-incubated with Hydroxylamine for 15 minutes. The method, boiled down: as §2

With `C/C=C/CC1=CCC(C2=CC(=O)OC2O)OC1` (stereo unspecified), the inhibition stood at 17.6% in experiment [1], 24.8% in experiment [2], 7.1% in experiment [3] and 40.1% in experiment [4].
The matching figures for `CC1=CCC(C2=CC(=O)OC2O)OC1` (stereo unspecified): 5.6%, 0.1%, 1.4% and 8%.
As to `COc1ccc2c(c1)c(CC(=O)O)c(C)n2C(=O)c1ccc(Cl)cc1` [INDOMETHACIN], the inhibition in vivo at 10 mg/kg in experiment [5] amounted to 40%; in experiment [6], 42.3%.
As for `O=C1C=C(C2CC=C(Cc3ccccc3)CO2)C(O)O1` (stereo unspecified), the inhibition in experiment [1] came out at 17.4%; in [2], 15.5%; in [3], 7.6%; in [4], 30.3%.
For the compound `CC(C)=CCC/C(C)=C/CC/C(C)=C/CC1=CCC(C2=CC(=O)OC2O)OC1` (stereo unspecified), the inhibition in experiment [1] came out at 30%; in experiment [7], 58.7%; in experiment [8] it was 58.5%; in [2], 63.1%; in experiment [9], 51.1%; in experiment [10] it was 65.1%. Moreover, the inhibition amounted to 85.6% in experiment [11]; 50.1% in [13]; 65.3% in experiment [14]; 71.8% in experiment [4]; 87.1% in experiment [15]; 99.7% in experiment [16]. Further, the results for the IC50 in experiment [12] and in experiment [17] were 1700 nM and 4200 nM, respectively.
For `CC(C)=CCC/C(C)=C/CC/C(C)=C/CC1=CCC(C2=CC(=O)OC2O)OC1O` (stereo unspecified), the inhibition in experiment [1] was found to be 39.8%; in experiment [18], 48.4%; in [7] it was 80.9%; in experiment [8], 80.8%; in experiment [2], 74.6%; in [10], 71.5%. For the same compound, the inhibition is 56.9% in experiment [19]; 33.6% in experiment [3]; 39.1% in experiment [13]; 75.2% in [14]; 84.2% in experiment [4]; 70.3% in [15]. Further, in [16], the inhibition was 95.1%. In addition, the IC50 in [12] is 500 nM; in experiment [17], 900 nM. The inhibition in vivo at 10 mg/kg worked out at 42.9% in [5] and 43.2% in experiment [6].
Consider `C=C1CCC[C@H]2[C@](C)(CCC3=CCC(C4=CC(=O)OC4O)OC3)[C@H](C)CC[C@]12C` (stereo partly specified), for which the inhibition in experiment [7] was 95.4%; in experiment [8] it was 95.4%; in [9], 89.4%; in [10] it was 99.3%; in experiment [11], 85.8%; in experiment [13] it was 81.9%. In addition, the inhibition came out at 98.4% in [14], 93.7% in experiment [15] and 100% in experiment [16].
As to `CC1=C(CC/C(C)=C/CCC2=CC[C@H](C3=CC(=O)O[C@H]3O)O[C@H]2O)C(C)(C)CCC1`, the inhibition in [1] worked out at 32.3%; in experiment [7] it was 44.2%; in experiment [8] it was 42.4%; in [2], 93.2%; in experiment [9], 28%; in experiment [10], 43.1%. Moreover, the inhibition in experiment [11] was found to be 49.5%; in experiment [13], 21%; in experiment [14] it was 47.3%; in experiment [4], 62.5%; in [15] it was 63.3%; in experiment [16] it was 91.1%.
Take `O=C1C=C(C2CC=CCO2)C(O)O1` (stereo unspecified): the inhibition in experiment [1] amounted to 0.2%; in [2] it was 42.3%; in experiment [3], 10.1%; in experiment [4], 9.3%.
The matching figures for `C/C=C/CC1=CCC(C2=CC(=O)OC2O)OC1O` (stereo unspecified): 15.1%, 21.2%, 1.8% and 24.8%.
The matching figures for `O=C1C=C(C2CC=CC(O)O2)C(O)O1` (stereo unspecified): 1%, 18.9%, 5.2% and 0.7%.
For `CC1=CCC(C2=CC(=O)OC2O)OC1O` (stereo unspecified), in that order: 6.8%, 3.2%, 3% and 14.9%.
In the case of `O=C1C=C(C2CC=C(Cc3ccccc3)C(O)O2)C(O)O1` (stereo unspecified), the inhibition in [1] was 16.1%; in experiment [2], 11.9%; in [3] it was 7.1%; in experiment [4], 16.1%.
